“Also recorded” adds a separate entry of the source.
What was measured:
[1] = target: T1, serine racemase (SR) in PC-12 cells (Rattus norvegicus, UniProt Q76EQ0); assay: CE-LIF measurement of intra-cellular D-Ser production in PC-12 cells; type: cell-based; conditions: for intra-cellular D-Ser production: 36 h, PC-12, n = 3
T1 sequence (Q76EQ0 1-333): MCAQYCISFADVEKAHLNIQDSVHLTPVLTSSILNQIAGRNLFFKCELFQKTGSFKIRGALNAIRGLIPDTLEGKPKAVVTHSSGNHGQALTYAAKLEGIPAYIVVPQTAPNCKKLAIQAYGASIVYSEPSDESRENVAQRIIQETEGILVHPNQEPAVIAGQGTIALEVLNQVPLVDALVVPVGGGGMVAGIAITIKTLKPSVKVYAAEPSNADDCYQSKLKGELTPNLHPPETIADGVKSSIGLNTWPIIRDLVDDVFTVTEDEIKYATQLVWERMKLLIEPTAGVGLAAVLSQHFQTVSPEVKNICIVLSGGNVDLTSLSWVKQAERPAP
How it was run: (§1)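 PC-12 cells were kept in RPMI-1640 with 10% horse serum and 5% FBS, and 1321N1 cells in DMEM with 10% FBS. […] Pellets were spiked with D-Arg internal standard, ACN-extracted, dried and FITC-labelled. CE-LIF used 0.5 mM HP-β-CD in 80 mM borate, pH 9.3.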

[2] = target: T2, serine racemase (SR) in C6 cells (Rattus norvegicus, UniProt Q76EQ0); assay: CE-LIF measurement of intra-cellular D-Ser production in C6 cells; type: cell-based; conditions: for intra-cellular D-Ser production: 36 h, C6, n = 3
T2 sequence (Q76EQ0 1-333): T1 sequence (Q76EQ0 1-333)
How it was run: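 C6 cells in DMEM with L-Gln, 10% FBS and 1% penicillin/streptomycin were grown at 37 °C in 5% CO2 to >70% confluence. They were then incubated for 36 h in medium with substrate amino acid (0–20 mM) or inhibitor amino acid (0–8 mM), in triplicate. ACN extracts with D-Arg internal standard were FITC-labelled, then run by CE-LIF in 0.5 mM HP-β-CD/80 mM borate, pH 9.3. D-Ser was quantified by area ratio to FITC-D-Arg.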

[3] = target: T3, serine racemase (SR) in HepG2 cells (Homo sapiens, UniProt Q9GZT4); assay: CE-LIF measurement of intra-cellular D-Ser production in HepG2 cells; type: cell-based; conditions: for intra-cellular D-Ser production: 36 h, HepG2, n = 3
T3 sequence (Q9GZT4 1-340): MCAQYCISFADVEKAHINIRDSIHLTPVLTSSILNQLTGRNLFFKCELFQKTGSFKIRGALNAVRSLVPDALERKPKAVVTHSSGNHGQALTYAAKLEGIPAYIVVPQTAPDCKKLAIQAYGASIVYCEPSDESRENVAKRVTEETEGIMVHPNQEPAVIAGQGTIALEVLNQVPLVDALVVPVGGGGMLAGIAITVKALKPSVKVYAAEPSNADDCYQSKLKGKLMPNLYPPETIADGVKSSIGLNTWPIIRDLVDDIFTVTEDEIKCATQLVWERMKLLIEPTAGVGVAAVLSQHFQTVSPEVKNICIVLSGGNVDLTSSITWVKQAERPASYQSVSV
How it was run: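 Medium for HepG2 was EMEM with 1% L-Gln, 10% FBS, 1% sodium pyruvate and 1% penicillin/streptomycin. Cells at >70% confluence (37 °C, 5% CO2) were exposed for 36 h to medium with substrate amino acid (0–20 mM) or inhibitor amino acid (0–8 mM), in triplicate. Cell extracts in ACN with D-Arg internal standard were FITC-derivatized. CE-LIF used 0.5 mM HP-β-CD in 80 mM borate, pH 9.3, with D-Ser quantified against FITC-D-Arg.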

[4] = target: T4, serine racemase (SR) in 1321N1 cells (Homo sapiens, UniProt Q9GZT4); assay: CE-LIF measurement of intra-cellular D-Ser production in 1321N1 cells; type: cell-based; conditions: for intra-cellular D-Ser production: 36 h, 1321N1, n = 3
T4 sequence (Q9GZT4 1-340): T3 sequence (Q9GZT4 1-340)
How it was run: as §1

[5] = test system: SR protein (monomer and dimer) in PC-12 cells; assay: Western blot of SR protein expression in PC-12 cells; type: cell-based, rat; conditions: 36-h treatment; for expression of the SR dimer relative to control: normalized to β-actin, n=2
How it was run: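 Lysates were BCA-assayed, and 20 μg protein per lane was run on reducing 4–12% SDS-PAGE and moved to PVDF. Blots were blocked in 5% milk, probed with a […] SR antibody, then an HRP secondary, and detected by ECL. Bands were quantified by densitometry, normalised to β-actin, n=2.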

[6] = test system: SR purified from mouse brain; conditions: cited from earlier work
[7] = target: purified recombinant human SR; conditions: cited from earlier work
[8] = test system: primary microglia; conditions: LPS 100 ng/ml; cited from earlier work

NCC(=O)O [Gly, glycine]
intra-cellular D-Ser production ([1]; Gly 0.25 mM in media): 15.91 ± 1.72
intra-cellular D-Ser production ([1]; Gly 0.50 mM in media): 13.86 ± 2.02
intra-cellular D-Ser production ([1]; Gly 1.0 mM in media): 11.59 ± 2.43
intra-cellular D-Ser production ([1]; Gly 2.0 mM in media): 8.30 ± 0.51
intra-cellular D-Ser production ([1]; Gly 4.0 mM in media): 7.82 ± 0.49
intra-cellular D-Ser production ([1]; Gly 6.0 mM in media): 4.64 ± 1.36
intra-cellular D-Ser production ([1]; Gly 8.0 mM in media): 2.72 ± 0.44
decrease in intra-cellular D-Ser ([1]; PC-12, 6 mM Gly): 77%
IC50 ([1]; read-out: IC50 for the Gly inhibition of SR, PC-12, 36 h, n = 3): 1.24 ± 0.39 mM
reduction in intra-cellular D-Ser concentrations ([2]; C6, Gly 0.25 to 8.0 mM added to incubation buffer): 97%
intra-cellular D-Ser production ([2]; Gly 0.25 mM in media): 3.74 ± 0.12
intra-cellular D-Ser production ([2]; Gly 0.50 mM in media): 3.49 ± 0.17
intra-cellular D-Ser production ([2]; Gly 1.0 mM in media): 3.15 ± 0.13
intra-cellular D-Ser production ([2]; Gly 2.0 mM in media): 1.69 ± 0.14
intra-cellular D-Ser production ([2]; Gly 4.0 mM in media): 0.51 ± 0.11
intra-cellular D-Ser production ([2]; Gly 6.0 mM in media): 0.41 ± 0.07
intra-cellular D-Ser production ([2]; Gly 8.0 mM in media): 0.11 ± 0.07
intra-cellular D-Ser production ([3]; Gly 0.25 mM in media): 14.96 ± 0.91
intra-cellular D-Ser production ([3]; Gly 0.50 mM in media): 13.85 ± 0.22
intra-cellular D-Ser production ([3]; Gly 1.0 mM in media): 10.88 ± 0.17
intra-cellular D-Ser production ([3]; Gly 2.0 mM in media): 10.77 ± 0.14
intra-cellular D-Ser production ([3]; Gly 4.0 mM in media): 10.31 ± 0.32
intra-cellular D-Ser production ([3]; Gly 6.0 mM in media): 8.60 ± 0.12
intra-cellular D-Ser production ([3]; Gly 8.0 mM in media): 7.78 ± 0.27
reduction in intra-cellular D-Ser concentrations ([4]; 1321N1, Gly 0.25 to 8.0 mM added to incubation buffer): 35%
intra-cellular D-Ser production ([4]; Gly 0.25 mM in media): 9.05 ± 2.48
intra-cellular D-Ser production ([4]; Gly 0.50 mM in media): 8.34 ± 2.16
intra-cellular D-Ser production ([4]; Gly 1.0 mM in media): 7.38 ± 2.01
intra-cellular D-Ser production ([4]; Gly 2.0 mM in media): 6.69 ± 1.80
intra-cellular D-Ser production ([4]; Gly 4.0 mM in media): 6.53 ± 1.98
intra-cellular D-Ser production ([4]; Gly 6.0 mM in media): 6.32 ± 1.83
intra-cellular D-Ser production ([4]; Gly 8.0 mM in media): 6.29 ± 1.04
IC50 ([4]; read-out: IC50 for the Gly inhibition of SR, 1321N1, 36 h, n = 3): 0.68 ± 0.15 mM
SR dimer or SR monomer expression relative to control ([5]; PC-12, Gly 6 mM): neither of these treatments produced a significant change; also recorded: without causing a significant change
reduction in the D-Ser production ([6]; 2 mM Gly in incubation media): 80%
Ki ([6]; competitive inhibitor): 0.15 mM
Ki [7]: 0.37 mM

N[C@@H](CO)C(=O)O [L-Ser, L-serine]
EC50 [1]: 5.41 ± 0.76 mM
intra-cellular D-Ser production ([1]; L-Ser 2 mM in media): 16.48 ± 1.72
intra-cellular D-Ser production ([1]; L-Ser 4 mM in media): 21.97 ± 2.48
intra-cellular D-Ser production ([1]; L-Ser 6 mM in media): 29.51 ± 4.93
intra-cellular D-Ser production ([1]; L-Ser 8 mM in media): 31.46 ± 0.07
intra-cellular D-Ser production ([1]; L-Ser 10 mM in media): 36.49 ± 1.64
intra-cellular D-Ser production ([1]; L-Ser 15 mM in media): 38.01 ± 0.50
intra-cellular D-Ser production ([1]; L-Ser 20 mM in media): 39.13 ± 0.36
EC50 [2]: 9.37 ± 0.17 mM
increase in intra-cellular D-Ser levels ([2]; C6, L-Ser 2.0 to 20.0 mM added to incubation buffer): 533%
intra-cellular D-Ser production ([2]; L-Ser 2 mM in media): 2.91 ± 0.17
intra-cellular D-Ser production ([2]; L-Ser 4 mM in media): 3.05 ± 0.08
intra-cellular D-Ser production ([2]; L-Ser 6 mM in media): 3.60 ± 0.14
intra-cellular D-Ser production ([2]; L-Ser 8 mM in media): 7.17 ± 0.27
intra-cellular D-Ser production ([2]; L-Ser 10 mM in media): 10.63 ± 0.45
intra-cellular D-Ser production ([2]; L-Ser 15 mM in media): 15.64 ± 0.10
intra-cellular D-Ser production ([2]; L-Ser 20 mM in media): 16.07 ± 0.16
EC50 [3]: 7.87 ± 2.09 mM
increase in intra-cellular D-Ser levels ([3]; HepG2, L-Ser 2.0 to 20.0 mM added to incubation buffer): 50%
intra-cellular D-Ser production ([3]; L-Ser 2 mM in media): 15.48 ± 0.26
intra-cellular D-Ser production ([3]; L-Ser 4 mM in media): 16.21 ± 0.21
intra-cellular D-Ser production ([3]; L-Ser 6 mM in media): 17.53 ± 1.70
intra-cellular D-Ser production ([3]; L-Ser 8 mM in media): 18.50 ± 1.48
intra-cellular D-Ser production ([3]; L-Ser 10 mM in media): 20.10 ± 0.50
intra-cellular D-Ser production ([3]; L-Ser 15 mM in media): 21.81 ± 0.35
intra-cellular D-Ser production ([3]; L-Ser 20 mM in media): 26.28 ± 0.25
EC50 [4]: 9.16 ± 0.27 mM
intra-cellular D-Ser production ([4]; L-Ser 2 mM in media): 8.13 ± 0.14
intra-cellular D-Ser production ([4]; L-Ser 4 mM in media): 9.26 ± 1.00
intra-cellular D-Ser production ([4]; L-Ser 6 mM in media): 9.46 ± 0.87
intra-cellular D-Ser production ([4]; L-Ser 8 mM in media): 9.54 ± 0.82
intra-cellular D-Ser production ([4]; L-Ser 10 mM in media): 19.57 ± 0.77
intra-cellular D-Ser production ([4]; L-Ser 15 mM in media): 21.94 ± 0.18
intra-cellular D-Ser production ([4]; L-Ser 20 mM in media): 22.31 ± 1.27
SR dimer or SR monomer expression relative to control ([5]; PC-12, L-Ser 10 mM): neither of these treatments produced a significant change; also recorded: without causing a significant change
Km ([6]; read-out: Km for L-Ser): 18 mM
Km ([7]; read-out: Km for L-Ser): 4 mM

lipopolysaccharide [LPS]
increase in intra-cellular D-Ser concentration ([1]; PC-12, LPS 10 ng/ml in incubation media): 2.5 fold
increase in intra-cellular D-Ser concentration ([1]; PC-12, LPS 100 ng/ml in incubation media): 3.5 fold
expression of the SR dimer relative to control ([5]; PC-12, LPS 10 ng/ml): 1.2 fold
expression of the SR dimer relative to control ([5]; PC-12, LPS 100 ng/ml): 1.6 fold
D-Ser levels in the incubation media [8]: increased
expression of the dimeric form of SR [8]: increased

Source: publication PMC3270116 (Analytical Biochemistry, 2011)
